Laboratory results: ChEMBL document CHEMBL4689842, “EUbOPEN Chemogenomics Library wave 1” (2021)

Tests used:
Type in all cases: toxicity, cell-based
U2OS [1] = assay: Multiplex assay against U2OS; settings: human
In short: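 Four dyes were applied at seeding to live cells: Hoechst33342, BioTracker Green Microtubule Cytoskeleton Dye, MitoTracker Red and Annexin V Alexa Fluor 680. Imaging after compound addition used a CQ1 microscope at 37°C and 5% CO2. CellPathfinder machine-learning gating then sorted cells into Hoechst high-intensity objects or normal cells, normal cells into healthy, pyknosed or fragmented nuclei, and pyknosed cells into mitotic or apoptotic, with tubulin, mitochondrial-mass and membrane-permeability phenotypes given as per cents of healthy-nucleus cells.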

U2OS [2] = assay: Incucyte cell viability with U2OS; settings: human, 10 µM, compound concentration 10 uM; further: filed as whole numbers so only -1 and 0 and 1 occur
HEK-293T = assay: Incucyte cell viability with HEK293T; settings: human, 10 µM, compound concentration 10 uM; further: filed as whole numbers so only -1 and 0 and 1 occur
[3] = 24 h, 10 µM, compound concentration 10 uM, replicate 1
[4] = 24 h, 10 µM, compound concentration 10 uM, replicate 2
[5] = 48 h, 1 µM, compound concentration 1 uM, replicate 1
[6] = 48 h, 1 µM, compound concentration 1 uM, replicate 2
[7] = 48 h, 10 µM, compound concentration 10 uM, replicate 1
[8] = 48 h, 10 µM, compound concentration 10 uM, replicate 2
[9] = 6 h, replicate number 1, timepoint 6 hours
[10] = 12 h, replicate number 1, timepoint 12 hours
[11] = 18 h, replicate number 1, timepoint 18 hours
[12] = 24 h, replicate number 1, timepoint 24 hours

With C[C@@H](Oc1cc(-n2cnc3ccc(CN4CCN(C)CC4)cc32)sc1C(N)=O)c1ccccc1C(F)(F)F [GSK-461364] the “Population Mitotic Cells (%)” value (U2OS [1]; [3]) was 9%, the “Population Normal (%)” value (U2OS [1]; [3]) was 91% and the “Population Pyknosed Nuclei (%)” value (U2OS [1]; [3]) was 54%. The “Population Tubulin-Different-Phenotype (%)” value (U2OS [1]; [3]) was 100%, the “Total Cell Count” value (U2OS [1]; [3]) was 138 and the “Population Apoptotic (%)” value (U2OS [1]; [4]) was 82%. For the same compound, the “Population Fragmented Nuclei (%)” value (U2OS [1]; [4]) was 10%, the “Population Healthy Nuclei (%)” value (U2OS [1]; [4]) was 47% and the “Population Hoechst High Intensity Objects (%)” value (U2OS [1]; [4]) was 6%. For the same compound, the “Population Membrane Permeable-Phenotype (%)” value (U2OS [1]; [4]) was 90%, the “Population Mitotic Cells (%)” value (U2OS [1]; [4]) was 17% and the “Population Normal (%)” value (U2OS [1]; [4]) was 93%. For the same compound, the “Population Pyknosed Nuclei (%)” value (U2OS [1]; [4]) was 41%, the “Population Apoptotic (%)” value (U2OS [1]; [5]) was 71% and the “Population Fragmented Nuclei (%)” value (U2OS [1]; [5]) was 22%. For the same compound, the “Population Healthy Nuclei (%)” value (U2OS [1]; [5]) was 51%, the “Population Hoechst High Intensity Objects (%)” value (U2OS [1]; [5]) was 10% and the “Population Membrane Permeable-Phenotype (%)” value (U2OS [1]; [5]) was 18%. The “Population Mitochondria Different-Phenotype (%)” value (U2OS [1]; [5]) was 57%, the “Population Mitotic Cells (%)” value (U2OS [1]; [5]) was 28% and the “Population Normal (%)” value (U2OS [1]; [5]) was 89%. The “Population Pyknosed Nuclei (%)” value (U2OS [1]; [5]) was 25%, the “Population Tubulin-Different-Phenotype (%)” value (U2OS [1]; [5]) was 85% and the “Total Cell Count” value (U2OS [1]; [5]) was 246. The “Population Apoptotic (%)” value (U2OS [1]; [6]) was 47%, the “Population Fragmented Nuclei (%)” value (U2OS [1]; [6]) was 10% and the “Population Healthy Nuclei (%)” value (U2OS [1]; [6]) was 68%. The “Population Hoechst High Intensity Objects (%)” value (U2OS [1]; [6]) was 5%, the “Population Membrane Permeable-Phenotype (%)” value (U2OS [1]; [6]) was 27% and the “Population Mitochondria Different-Phenotype (%)” value (U2OS [1]; [6]) was 25%. The “Population Mitotic Cells (%)” value (U2OS [1]; [6]) was 52%, the “Population Normal (%)” value (U2OS [1]; [6]) was 94% and the “Population Pyknosed Nuclei (%)” value (U2OS [1]; [6]) was 20%. The “Population Tubulin-Different-Phenotype (%)” value (U2OS [1]; [6]) was 30%, the “Total Cell Count” value (U2OS [1]; [6]) was 128 and the “Population Apoptotic (%)” value (U2OS [1]; [7]) was 98%. For the same compound, the “Population Fragmented Nuclei (%)” value (U2OS [1]; [7]) was 27%, the “Population Healthy Nuclei (%)” value (U2OS [1]; [7]) was 14% and the “Population Hoechst High Intensity Objects (%)” value (U2OS [1]; [7]) was 11%. The “Population Membrane Permeable-Phenotype (%)” value (U2OS [1]; [7]) was 100%, the “Population Mitochondria Different-Phenotype (%)” value (U2OS [1]; [7]) was 94% and the “Population Mitotic Cells (%)” value (U2OS [1]; [7]) was 1%. For the same compound, the “Population Normal (%)” value (U2OS [1]; [7]) was 88%, the “Population Pyknosed Nuclei (%)” value (U2OS [1]; [7]) was 58% and the “Population Tubulin-Different-Phenotype (%)” value (U2OS [1]; [7]) was 100%. The “Total Cell Count” value (U2OS [1]; [7]) was 138, the “Population Apoptotic (%)” value (U2OS [1]; [8]) was 82% and the “Population Fragmented Nuclei (%)” value (U2OS [1]; [8]) was 20%. For the same compound, the “Population Healthy Nuclei (%)” value (U2OS [1]; [8]) was 43%, the “Population Hoechst High Intensity Objects (%)” value (U2OS [1]; [8]) was 8% and the “Population Membrane Permeable-Phenotype (%)” value (U2OS [1]; [8]) was 97%. For the same compound, the “Population Mitochondria Different-Phenotype (%)” value (U2OS [1]; [8]) was 100%, the “Population Mitotic Cells (%)” value (U2OS [1]; [8]) was 17% and the “Population Normal (%)” value (U2OS [1]; [8]) was 91%. For the same compound, the “Population Pyknosed Nuclei (%)” value (U2OS [1]; [8]) was 36%, the “Total Cell Count” value (U2OS [1]; [8]) was 108 and the “Growth Rate” value (U2OS [2]; [9]) was 1. For the same compound, the “Growth Rate” value (U2OS [2]; [10]) was 0, the “Growth Rate” value (U2OS [2]; [11]) was 0 and the “Growth Rate” value (U2OS [2]; [12]) was 0. For the same compound, the “Growth Rate” value (HEK-293T; [9]) was 0, the “Growth Rate” value (HEK-293T; [10]) was 0 and the “Growth Rate” value (HEK-293T; [11]) was 0. For the same compound, the “Growth Rate” value (HEK-293T; [12]) was 0.
